Columns and labels:
[1] = cited from earlier work
[2] = Safety and tolerability assessments; type: in vivo, human (postmenopausal women with T2D); settings: for Increase in serum amylase concentration / Increase in serum lipase concentration: mean ± SD
Method in brief: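 Test compound given subcutaneously once weekly, escalated 0.25 mg for 4 weeks, 0.5 mg for 4 weeks, then 1.0 mg for 5 weeks. A combined oral contraceptive was given once daily for 8 days before escalation and again during the final week. The investigator recorded AEs, both observed and spontaneously reported, with severity graded and relation assessed. Amylase and lipase were measured as change from baseline to end of treatment and to follow-up (5 weeks after last dose), mean ± SD.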

[3] = system: dipeptidyl peptidase-4 (DPP-4); settings: in words; native GLP-1 ref 1; semaglutide ref 12; cited from earlier work
[4] = baseline to end of semaglutide treatment

| Compound | Reported t1/2 [1] [h] | Subjects reporting diarrhea ([2]; 6 subjects, all mild or moderate) [%] | Severe hypoglycemia (ADA classification) ([2]; FPG at study site and self-measured at home) | Increase in serum amylase concentration [2, 4] [U/L] | Increase in serum lipase concentration [2, 4] [U/L] | Increase in serum amylase concentration ([2]; baseline to follow-up) [U/L] | Increase in serum lipase concentration ([2]; baseline to follow-up) [U/L] | Antisemaglutide antibodies ([2]; in vivo) | Changes in ECG or safety laboratory parameters, including calcitonin ([2]; in vivo) | Pancreatitis ([2]; in vivo) | Serum amylase values ≥3x ULN ([2]; in vivo) | Duration of nausea episodes, median ([2]; min, max: 0.01, 95.6) [days] | Injection-site reactions ([2]; s.c. injection) | Subjects reporting TEAEs ([2]; whole study (oral contraceptive and semaglutide periods), 38 of 43 subjects) [%] | Serious AEs ([2]; whole study, n = 43) | Degradation by dipeptidyl peptidase-4 (DPP-4) [3] | Half-life (t1/2) ([1]; in words) |
| --- | --- | --- | --- | --- | --- | --- | --- | --- | --- | --- | --- | --- | --- | --- | --- | --- | --- |
| CC[C@H](C)[C@H](NC(=O)[C@H](Cc1ccccc1)NC(=O)[C@H](CCC(=O)O)NC(=O)[C@H](CCCCNC(=O)COCCOCCNC(=O)COCCOCCNC(=O)CC[C@H](NC(=O)CCCCCCCCCCCCCCCCC(=O)O)C(=O)O)NC(=O)[C@H](C)NC(=O)[C@H](C)NC(=O)[C@H](CCC(N)=O)NC(=O)CNC(=O)[C@H](CCC(=O)O)NC(=O)[C@H](CC(C)C)NC(=O)[C@H](Cc1ccc(O)cc1)NC(=O)[C@H](CO)NC(=O)[C@H](CO)NC(=O)[C@@H](NC(=O)[C@H](CC(=O)O)NC(=O)[C@H](CO)NC(=O)[C@@H](NC(=O)[C@H](Cc1ccccc1)NC(=O)[C@@H](NC(=O)CNC(=O)[C@H](CCC(=O)O)NC(=O)C(C)(C)NC(=O)[C@@H](N)Cc1cnc[nH]1)[C@@H](C)O)[C@@H](C)O)C(C)C)C(=O)N[C@@H](C)C(=O)N[C@@H](Cc1c[nH]c2ccccc12)C(=O)N[C@@H](CC(C)C)C(=O)N[C@H](C(=O)N[C@@H](CCCNC(=N)N)C(=O)NCC(=O)N[C@@H](CCCNC(=N)N)C(=O)NCC(=O)O)C(C)C [semaglutide] | 155 to 184 | 14 | no cases of severe hypoglycemia were reported | 1.5 ± 15.3 | 9.4 ± 24.3 | 7.0 ± 14.1 | 10.7 ± 32.6 | No antisemaglutide antibodies were detected in any subject | No clinically meaningful changes were observed | No cases of pancreatitis were reported | No value was ≥3x ULN | 3.9 | no injection-site reactions were reported | 88 | No serious AEs were reported | less susceptible to degradation by DPP-4 |  |
| Glucagon-like peptide-1 [native GLP-1, reference compound] |  |  |  |  |  |  |  |  |  |  |  |  |  |  |  | rapidly degraded | very short |

Source: publication PMC4418331 (Journal of Clinical Pharmacology, 2015)
